The campaign covered roughly 360,000 compounds. About 5,400 (1.5%) were called active.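 The calls were made as follows: active = inhibition above a per-plate cutoff, the mean inhibition of test compounds on that plate plus 3 SD (cut at about 49% in these data); inactive = the rest.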 The sample as a whole holds a higher share of actives than the screen did.

For this experiment, the target named is Trace amine-associated receptor 1 (Homo sapiens) (UniProt Q96RJ0). Nature of the experiment: human TAAR1 antagonists, primary screen, Fluo-8 calcium fluorescence, CHO RD-HGA16 cells (AID 624466).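 Also: 0% = DMSO plus EC80 beta-PEA response and 100% = DMSO alone without agonist.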 To be noted: CHO RD-HGA16 TAAR1, Fluo-8 calcium fluorescence, antagonist; at 3 µM; stronger effect = higher value. In short, it runs like this: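 Assay system: RD-HGA16 CHO cells with stable hTAAR1 and Gα16 / Reagent: EC80 β-phenethylamine stimulus / Doses: 3 µM, single point / Timing: dye loading 75 min at 37 °C, then 30 min room temperature / Measured by: Fluo-8 intracellular calcium dye fluorescence, real-time kinetic reads / Controls: vehicle wells and EC80 agonist wells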
Trace amine-associated receptor 1 (Homo sapiens), sequence (Q96RJ0 whole entry, looked up): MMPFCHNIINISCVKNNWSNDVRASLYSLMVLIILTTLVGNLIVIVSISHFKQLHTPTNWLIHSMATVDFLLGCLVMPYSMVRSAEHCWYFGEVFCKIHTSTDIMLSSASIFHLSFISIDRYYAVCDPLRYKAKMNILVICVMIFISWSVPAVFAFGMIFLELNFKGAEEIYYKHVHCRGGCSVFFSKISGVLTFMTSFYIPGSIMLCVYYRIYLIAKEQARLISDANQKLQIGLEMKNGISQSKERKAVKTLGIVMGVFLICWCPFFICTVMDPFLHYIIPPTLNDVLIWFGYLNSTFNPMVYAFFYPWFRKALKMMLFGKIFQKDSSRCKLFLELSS
Regarding `C=CCC[C@@H](CCCCC)OC(=O)/C=C/[C@@H](O)[C@H](O)C[C@H](O)CC=C`, the inhibition (in general, the drop in the measured response relative to a control, in per cent) was -5.68% (inactive).

`COc1ccc(NC(=O)C2CCCN(S(=O)(=O)c3cccc4cccnc34)C2)cc1OC` (stereo not given): the inhibition is 66.5% (active).

As to `C[C@@H](CN1C2=NC[C@@H](Cc3ccccc3)N2C[C@H]1Cc1ccc(O)cc1)NC(=O)CCC1CCCCC1`, the inhibition is -6.17% (inactive).

With `O=C(Nc1nnc(SCc2c(Cl)cccc2Cl)s1)c1cccc([N+](=O)[O-])c1`, the inhibition is -16.3% (inactive).

In the case of `COc1ccc(C(C(=O)NCc2ccccc2)n2c(=O)c(-c3ccccc3)nc3ccccc32)cc1` (stereo not given), the inhibition was -24.7% (inactive).

As to `C=CCn1c(SCc2cccc(F)c2)nc2cc(C(=O)N3CCC(C(N)=O)CC3)ccc2c1=O`, the inhibition was 62.7% (active).

`CN(c1ccccc1)S(=O)(=O)c1cc(C(=O)N2CCN(c3ncccn3)CC2)ccc1Cl`: the inhibition is 42.5% (inactive).

As for `CCN1CCN(C(=O)c2cc3cc4ccc(OC)cc4nc3s2)CC1`, the inhibition was 0.15% (inactive).

Regarding `O=C(Cn1cnc2ccccc2c1=O)NCC1COc2ccccc2O1` (stereo not given), the inhibition is -0.58% (inactive).

As for `NC(=O)C1CCN(C(=O)c2ccc(F)c(S(=O)(=O)N3CCOCC3)c2)CC1`, the inhibition was 6.75% (inactive).

On to `CC(C)C1Cc2[nH][nH]c(=O)c2C(c2ccc(Cl)cc2)O1` (stereo not given), for which the inhibition was -21.6% (inactive).

For the compound `CC1CCCN(c2cccc3c2S(=O)(=O)N(Cc2ccc(F)cc2)[C@@H](C)[C@H](c2ccccc2)O3)C1` (stereo not given in full), the inhibition is -13.7% (inactive).

In the case of `S=C(Nc1ccc(Br)cc1Cl)NC1CCN(Cc2ccccc2)CC1`, the inhibition is 0.09% (inactive).

Consider `COc1ccccc1CCn1cnc(-c2ccccc2)c1C(C)C`, for which the inhibition is 20% (inactive).

For `COc1ccc(-c2cc(C(=O)N(C)Cc3ccccc3)c3ccccc3n2)cc1`, the inhibition is 62.6% (active).

Turning to `Cc1cc(Br)ccc1NC(=O)c1sc2ncn(CC(=O)N3CCN(c4ccccn4)CC3)c(=O)c2c1C`, the inhibition is 12% (inactive).

Turning to `CCn1ccnc1CN(C)C(=O)c1ccc2nc(Cc3ccc(OC)cc3)oc2c1`, the inhibition was 9.63% (inactive).

As for `CC(C)CC1NC(=O)c2cc(Cl)ccc2-n2c1nc1ccccc1c2=O` (stereo not given), the inhibition was -6.66% (inactive).

Turning to `CNC(=O)C1CC(=O)N(Cc2ccc3c(c2)OCO3)C(=Nc2ccc(F)cc2)S1` (stereo not given), the inhibition is 11.3% (inactive).

In the case of `Cc1ccc(N(C(=O)CC2NC(=O)NC2=O)C2(C(=O)NC3CCCC3)CCCCC2)cc1` (stereo not given), the inhibition was -7.81% (inactive).

For the compound `CCOC(=O)C1=C(c2ccccc2)O/C(=C(/C(=O)OC)C(F)(F)F)S1`, the inhibition is -4.35% (inactive).

With `Cc1ccc2oc(=O)ccc2c1`, the inhibition was 2.03% (inactive).

`O=C(NC1CCCCC1)C(c1cc2ccccc2o1)n1c(=O)c(-c2ccco2)nc2ccccc21` (stereo not given): the inhibition was -22.4% (inactive).

For the compound `CCCCNC(=O)CSc1nc2ccc(NC(=O)CSc3nnc(N)s3)cc2s1`, the inhibition is 14.2% (inactive).

With `C=CCNC(=S)N1CCc2[nH]c3ccccc3c2C1`, the inhibition is -0.9% (inactive).

For the compound `CCOc1ccc(N2CC(C(=O)NCc3ccccn3)CC2=O)cc1` (stereo not given), the inhibition is -11.4% (inactive).

Regarding `Fc1ccc2[nH]c3c(N4CCSCC4)ncnc3c2c1`, the inhibition was 64.4% (active).

For the compound `C=CCC[C@@H](Cc1ccc(F)cc1)C(=O)OC[C@@H](C)NC(=O)[C@H](CC=C)CC(=O)N(CCO)Cc1ccccc1`, the inhibition is 46.1% (inactive).

For `Cc1cc(/C=N/NC(=O)CC2(C)OCCO2)c(C)n1-c1ccc(Cl)c(Cl)c1`, the inhibition was -4.93% (inactive).

On to `CCOc1cc(NC(=S)NCc2ccco2)c(OCC)cc1NC(=O)c1ccco1`, for which the inhibition was 9.19% (inactive).

Turning to `CC1CCCN(C(C(=O)Nc2ccc(C(C)C)cc2)c2ccc3c(c2)OCO3)C1` (stereo not given), the inhibition is -12.3% (inactive).

Turning to `COc1ccc(S(=O)(=O)N2CCC(C(=O)NCCC(=O)NCc3cccc(OC)c3)CC2)cc1`, the inhibition is -10.5% (inactive).

Regarding `CC(=O)N1Cc2cc(C(=O)NCc3cccc(F)c3)nc(-c3cccc(C4=CCCCC4)c3)c2[C@H]1CCO`, the inhibition is 18.2% (inactive).

Take `COC(=O)c1ccc(C23CC4(C2)[C@H](CN(Cc2cccnc2)[C@@H]4c2ccccc2)C3c2ccc(Cl)nc2)cc1` (stereo not given in full): the inhibition was 34.6% (inactive).

Turning to `O=C(NCCCc1ccccc1)C(=O)c1c[nH]c2ccccc12`, the inhibition was -6.38% (inactive).

As to `COC(=O)[C@@]12C[C@@H](CC(=O)N3CCC(c4ccccc4)CC3)C(=O)N(Cc3ccccc3)C1=CCC(C)(C)C2`, the inhibition is -13.1% (inactive).

Regarding `CC(C)c1ccc(NC(=O)Cn2ncc3ccccc32)cc1`, the inhibition is -7.65% (inactive).

Regarding `COc1cc(/C=N/NC(=S)Nc2cccnc2)cc(OC)c1O`, the inhibition is -25% (inactive).

Turning to `Cc1ccc(-c2ccc(/C=N/NC(=O)CN3CCOCC3)o2)cc1[N+](=O)[O-]`, the inhibition is 3.41% (inactive).

Turning to `Cc1cccc2[nH]c(CN(C)C(=O)C3CCC(=O)N(CCc4ccccc4)C3)nc12` (stereo not given), the inhibition was -20.8% (inactive).

For `COc1ccc(CN(C)C(=O)Cc2c[nH]c3ccccc23)c(OC)c1OC`, the inhibition was 4.63% (inactive).

On to `COc1ccc(NS(=O)(=O)c2ccc(C(=O)Nc3c(C)n(C)n(-c4ccccc4)c3=O)cc2)cc1`, for which the inhibition was -27.9% (inactive).

Consider `O=C(N[C@H](Cc1ccccc1)C(=O)N1CCCN(Cc2cccs2)CC1)[C@H]1O[C@@H](n2ccc(=O)[nH]c2=O)[C@H](O)[C@@H]1O`, for which the inhibition was -9.92% (inactive).

As for `O=C(c1cc(-c2ccc(Cl)s2)nc2ccccc12)N1CCOCC1`, the inhibition was 23.2% (inactive).

Take `C[C@H]1[C@H](c2ccccc2)Oc2cc(Br)ccc2S(=O)(=O)N1Cc1cccc(F)c1`: the inhibition was 0.32% (inactive).

Regarding `O=C1C(Cl)=C(Oc2ccccc2)C(=O)c2ccccc21`, the inhibition was 50.9% (active).

For the compound `CCOc1ccc(Cn2nnc(C(=O)NCc3ccccc3)c2N)cc1`, the inhibition was 55.6% (active).

In the case of `CS(=O)(=O)Nc1cccc(C2=NN(C(=O)c3cccc(F)c3)C(c3cccs3)C2)c1` (stereo not given), the inhibition is 62.3% (active).

With `CC(C)(C)NC(=O)c1cccc(NC(=O)Cc2ccc(Br)cc2)c1`, the inhibition is -5.95% (inactive).

Take `O=S1(=O)CC(N2CCN(CCO)CC2)CN1Cc1cn(Cc2cccc(Cl)c2)nn1` (stereo not given): the inhibition was -8.99% (inactive).

Turning to `COc1ccc(Cl)cc1NC(=O)CCS(=O)(=O)c1cc2c(cc1C)NC(=O)CO2`, the inhibition was 63.3% (active).

Take `CC(=O)OCC1(O)CC23CCC4c5ccoc5CCC4(C)C2CCC1C3` (stereo not given): the inhibition is 13.6% (inactive).

For the compound `CCCCc1nc(NCc2ccccc2)c(C#N)c2c1CCCC2`, the inhibition is -12.6% (inactive).

Consider `N#Cc1cccc(NC(=O)COC(=O)c2ccccc2C(=O)c2ccc(Cl)c([N+](=O)[O-])c2)c1`, for which the inhibition is 71.8% (active).

In the case of `COc1ccc(CCNC(=O)C(=O)NCC2OCCN2S(=O)(=O)c2ccc(OC)c(C)c2)cc1` (stereo not given), the inhibition is 53.6% (active).
